Measured values published in ChEMBL document CHEMBL3352730, “Synthesis and effects on cell viability of flavonols and 3-methyl ether derivatives on human leukemia cells” (Eur J Med Chem, 2014).
Active and inactive are the calls of the source. The rule behind the calls is not given here.

Experiments:
HL-60 [1] = assay: Induction of apoptosis in human HL60 cells assessed as pro-caspase-8 processing at 3 and 10 uM after 6 to 24 hrs by immunoblotting method; type: functional, cell-based
Outline: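 Kinetic and dose-response immunoblots. Cells were treated, harvested at the indicated times, and probed with antibodies that detect both procaspase-8/-9 and their cleaved fragments.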

U-937 [2] = assay: Induction of cell cycle arrest in human U937 cells assessed as accumulation at G1 phase at 10 uM after 12 hrs by propidium iodide staining based flow cytometry (reference value: 45.8 +/- 0.8%); type: functional
HL-60 [3] = assay: Induction of cell cycle arrest in human HL60 cells assessed as accumulation at subG1 phase at 10 uM after 24 hrs by propidium iodide staining based flow cytometry (reference value: 3.4 +/- 0.3%); type: functional
HL-60 [4] = assay: Induction of cell cycle arrest in human HL60 cells assessed as accumulation at subG1 phase at 3 uM after 48 hrs by propidium iodide staining based flow cytometry (reference value: 3.7 +/- 0.1%); type: functional
U-937 [5] = assay: Induction of cell cycle arrest in human U937 cells assessed as accumulation at G1 phase at 10 uM after 48 hrs by propidium iodide staining based flow cytometry (reference value: 51.9 +/- 0.9%); type: functional
U-937 [6] = assay: Induction of apoptosis in human U937 cells assessed as increase in caspase 8 activity using IETD-pNA substrate at 10 uM after 24 hrs; type: functional, cell-based
Outline: (§1)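 Cells were given 10 µM for 24 h. Lysates were assayed for cleavage of DEVD-pNA (caspase-3/7), IETD-pNA (caspase-8) and LEHD-pNA (caspase-9). Results are expressed as fold over control, from three independent experiments in triplicate.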

MOLT-3 [7] = assay: Induction of apoptosis in human MOLT3 cells assessed as pro-caspase-7 cleavage by Western blotting method; type: functional, cell-based
Outline: (§2)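 Cells were exposed to a range of compound concentrations and harvested at 24 h. Lysates were immunoblotted for caspase proforms and cleaved forms, and for Bcl-2 family proteins.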

HL-60 [8] = assay: Induction of cell cycle arrest in human HL60 cells assessed as accumulation at G2/M phase at 1 uM after 48 hrs by propidium iodide staining based flow cytometry (reference value: 17.9 +/- 0.7%); type: functional
U-937 [9] = assay: Induction of cell cycle arrest in human U937 cells assessed as accumulation at G2/M phase at 10 uM after 12 hrs by propidium iodide staining based flow cytometry (reference value: 24.2 +/- 1.2%); type: functional
HL-60 [10] = assay: Induction of apoptosis in human HL60 cells assessed as pro-caspase-9 cleavage by Western blotting method; type: functional, cell-based; outline: as §2
U-937 [11] = assay: Increase in TRAIL expression in human U937 cells at 10 30 uM after 24 hrs by immunoblotting method; type: functional, cell-based
Outline: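 HL-60 and U937 cells were treated with increasing concentrations for 24 h. Lysates were immunoblotted for TRAIL, DR4 and DR5.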

HL-60 [12] = assay: Induction of apoptosis in human HL60 cells assessed as pro-caspase-7 cleavage by Western blotting method; type: functional, cell-based; outline: as §2
MOLT-3 [13] = assay: Induction of apoptosis in human MOLT3 cells assessed as pro-caspase-8 cleavage by Western blotting method; type: functional, cell-based; outline: as §2
U-937 [14] = assay: Induction of cell cycle arrest in human U937 cells assessed as accumulation at G2/M phase at 3 uM after 12 hrs by propidium iodide staining based flow cytometry (reference value: 24.2 +/- 1.2%); type: functional
U-937 [15] = assay: Induction of cell cycle arrest in human U937 cells assessed as accumulation at S phase at 1 uM after 48 hrs by propidium iodide staining based flow cytometry (reference value: 18.9 +/- 0.2%); type: functional
MOLT-3 [16] = assay: Induction Bax cleavage in human MOLT3 cells at 3 uM by Western blotting method; type: functional, cell-based; outline: as §2
U-937 [17] = assay: Induction of cell cycle arrest in human U937 cells assessed as accumulation at subG1 phase at 1 uM after 48 hrs by propidium iodide staining based flow cytometry (reference value: 6.7 +/- 0.3%); type: functional
HL-60 [18] = assay: Induction of cell cycle arrest in human HL60 cells assessed as accumulation at G2/M phase at 10 uM after 48 hrs by propidium iodide staining based flow cytometry (reference value: 17.9 +/- 0.7%); type: functional
HL-60 [19] = assay: Induction of cell cycle arrest in human HL60 cells assessed as accumulation at S phase at 3 uM after 12 hrs by propidium iodide staining based flow cytometry (reference value: 14.7 +/- 0.3%); type: functional
U-937 [20] = assay: Induction of apoptosis in human U937 cells assessed as pro-caspase-8 cleavage by Western blotting method; type: functional, cell-based
Outline: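 U937 cells exposed to increasing concentrations of the flavonol and harvested at 24 h. Lysates were immunoblotted with antibodies that detect both the pro-caspases and their cleaved forms.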

HL-60 [21] = assay: Induction of cell cycle arrest in human HL60 cells assessed as accumulation at S phase at 1 uM after 24 hrs by propidium iodide staining based flow cytometry (reference value: 17.9 +/- 0.6%); type: functional
HL-60 [22] = assay: Induction of cell cycle arrest in human HL60 cells assessed as accumulation at G1 phase at 1 uM after 12 hrs by propidium iodide staining based flow cytometry (reference value: 57.2 +/- 0.9%); type: functional
U-937 [23] = assay: Induction of apoptosis in human U937 cells assessed as increase in caspase 3/7 activity using DEVD-pNA substrate at 10 uM after 24 hrs; type: functional, cell-based; outline: as §1
HL-60 [24] = assay: Induction of apoptosis in human HL60 cells at 30 uM after 24 hrs by propidium iodide staining based flow cytometry (reference value: 3.8 +/- 0.6%); type: functional
U-937 [25] = assay: Induction of cell cycle arrest in human U937 cells assessed as accumulation at G2/M phase at 10 uM after 24 hrs by propidium iodide staining based flow cytometry (reference value: 22.8 +/- 1.6%); type: functional
U-937 [26] = assay: Induction of cell cycle arrest in human U937 cells assessed as accumulation at S phase at 3 uM after 48 hrs by propidium iodide staining based flow cytometry (reference value: 18.9 +/- 0.2%); type: functional
HL-60 [27] = assay: Induction of cell cycle arrest in human HL60 cells assessed as accumulation at G2/M phase at 10 uM after 24 hrs by propidium iodide staining based flow cytometry (reference value: 22.5 +/- 0.9%); type: functional
U-937 [28] = assay: Induction of cell cycle arrest in human U937 cells assessed as accumulation at subG1 phase at 10 uM after 48 hrs by propidium iodide staining based flow cytometry (reference value: 6.7 +/- 0.3%); type: functional
HL-60 [29] = assay: Induction of cell cycle arrest in human HL60 cells assessed as accumulation at G1 phase at 1 uM after 24 hrs by propidium iodide staining based flow cytometry (reference value: 53 +/- 1.1%); type: functional
HL-60 [30] = assay: Reduction in Bid expression in human HL60 cells by Western blotting method; type: functional, cell-based
Outline: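 Cells (HL-60, Molt-3 or U937) were incubated with increasing concentrations of compound and harvested at 24 h. Cell lysates were then immunoblotted for Bid and other Bcl-2 family members.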

HL-60 [31] = assay: Induction of cell cycle arrest in human HL60 cells assessed as accumulation at G1 phase at 1 uM after 48 hrs by propidium iodide staining based flow cytometry (reference value: 60.4 +/- 0.4%); type: functional
HL-60 [32] = assay: Induction of cell cycle arrest in human HL60 cells assessed as accumulation at subG1 phase at 10 uM after 12 hrs by propidium iodide staining based flow cytometry (reference value: 6.1 +/- 0.5%); type: functional

In the case of `O=c1c(O)c(-c2ccc(Br)cc2)oc2ccccc12`, the Activity (HL-60 [1]) is reported as “Active”, the Activity (U-937 [2]) is reported as 47.6% and the Activity (HL-60 [3]) is reported as 20.4%. For the same molecule, the Activity (HL-60 [4]) was 14.3%, the Activity (U-937 [5]) was 41.4% and the Activity (U-937 [6]) was “Active”. For the same molecule, the Activity (MOLT-3 [7]) was “Active”, the Activity (HL-60 [8]) was 20.8% and the Activity (U-937 [9]) was 19.6%. The Activity (HL-60 [10]) was “Active”, the Activity (U-937 [11]) was “Active” and the Activity (HL-60 [12]) was “Active”. For the same molecule, the Activity (MOLT-3 [13]) was “Active”, the Activity (U-937 [14]) was 23.9% and the Activity (U-937 [15]) was 19.6%. The Activity (MOLT-3 [16]) was “Active”, the Activity (U-937 [17]) was 7% and the Activity (HL-60 [18]) was 5.5%. The Activity (HL-60 [19]) was 14.8%, the Activity (U-937 [20]) was “Active” and the Activity (HL-60 [21]) was 20.7%. For the same molecule, the Activity (HL-60 [22]) was 56.2%, the Activity (U-937 [23]) was “Active” and the Activity (HL-60 [24]) was 51.8%. The Activity (U-937 [25]) was 18.7%, the Activity (U-937 [26]) was 21.2% and the Activity (HL-60 [27]) was 12.6%. For the same molecule, the Activity (U-937 [28]) was 45.7%, the Activity (HL-60 [29]) was 49.5% and the Activity (HL-60 [30]) was “Active”. It also gave an Activity (HL-60 [31]) of 57.6% and an Activity (HL-60 [32]) of 8.9%.
